Results published in the RNAGym collection of RNA variant scans (doi:10.1002/anie.201605470).

B1: Osa-1-4 twister ribozyme (parent)
chain: CCGCCUAACACUGCCAAUGCCGGUCCCAAGCCCGGAUAAAAGUGGAGGGGGCGG

Variants of: B1
Experiment: self-cleavage, relative activity (ratio to wild type); higher = more cleavage; co-transcriptional
Outline: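 In vitro transcription at 37 °C for 2 h allowed the twister ribozyme to cleave itself as it was made. Its 54-nucleotide Oryza sativa template had been synthesised with 97 % wild-type base and 1 % of each other base at the 48 positions downstream of the cleavage site. A template-switching oligonucleotide was used for reverse transcription, followed by PCR amplification and deep sequencing. Whether reads carried upstream sequence set the cleavage status, and relative activity is the fraction cleaved normalised to wild type.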

Variant | self-cleavage
C21U C27G | 0.09
C21U C27A | 0.15
C21U C27U | 0.14
C21A U37C | 0.78
C21A U37A | 0.92
C21A U37G | 0.94
C21A G44A | 0.38
C21A G44U | 0.21
C21A G44C | 0.24
C21A C9A | 0.07
C21A C9U | 0.1
C21A C9G | 0.11
C21U C9A | 0.55
C21U C9G | 0.74
C21U C9U | 0.92
C21A G42U | 0.05
C21A G42A | 0.1
C21A G42C | 0.07
C21A G19U | 0.07
C21A G19A | 0.4
C21A G19C | 0.03
C21U G13U | 0.04
C21U G13C | 0.03
C21U G13A | 0.11

Variant | self-cleavage
G22A G35A | 0.34
G22A G35U | 0.32
G22A G35C | 0.11
C21U G42C | 0.18
C21U G42A | 0.51
C21U G42U | 0.09
C21U U24A | 0.29
C21U U24G | 0.09
C21U U24C | 0.26
C21G C9A | 0.04
C21G C9G | 0.07
C21G C9U | 0.04
C21A G53A | 0.19
C21A G53U | 0.11
C21A G53C | 0.06
C21G G47U | 0.03
C21G G47A | 0.03
C21G G47C | 0.04
C21G G49C | 0.03
C21G G49A | 0.05
C21G G49U | 0.02
C21G C31G | 0.06
C21G C31U | 0.05
C21G C31A | 0.02

Variant | self-cleavage
C21G G53U | 0.04
C21G G53C | 0.02
C21G G53A | 0.08
C20U U24A | 0.44
C20U U24C | 0.38
C20U U24G | 0.08
C21G G34C | 0.83
C21G G34U | 0.89
C21G G34A | 0.3
G22A G23C | 0.05
G22A G23U | 0.08
G22A G23A | 0.12
C21G U43A | 0.09
C21G U43C | 0.05
C21G U43G | 0.08
C21A G35U | 0.44
C21A G35A | 0.87
C21A G35C | 0.06
C21G C26G | 0.05
C21G C26A | 0.02
C21G C26U | 0.06
C21U G49A | 0.14
C21U G49U | 0.14
C21U G49C | 0.08

Variant | self-cleavage
C21U U18A | 1
C21U U18G | 0.78
C21U U18C | 1.03
C21A G34A | 0.91
C21A G34C | 0.92
C21A G34U | 1.05
C20U U12A | 0.83
C20U U12C | 0.49
C20U U12G | 0.46
G22A G30U | 0.05
G22A G30C | 0.05
G22A G30A | 0.05
C21U G34C | 0.96
C21U G34U | 1.05
C21U G34A | 1.05
C21U C33G | 0.07
C21U C33A | 0.08
C21U C33U | 0.47
C21A C27G | 0.04
C21A C27A | 0.08
C21A C27U | 0.08
C21A G13A | 0.07
C21A G13U | 0.04
C21A G13C | 0.03

Variant | self-cleavage
C21U C52A | 0.97
C21U C52G | 1.02
C21U C52U | 1.02
C21U G50C | 0.94
C21U G50U | 1.03
C21U G50A | 0.97
C21U U43A | 0.89
C21U U43C | 0.32
C21U U43G | 0.47
C21A U18C | 0.82
C21A U18A | 0.83
C21A U18G | 0.6
C21A G45C | 0.05
C21A G45A | 0.05
C21A G45U | 0.05
C21G G54U | 0.11
C21G G54C | 0.07
C21G G54A | 0.07
C21A U43G | 0.1
C21A U43A | 0.09
C21A U43C | 0.11
C21U G48U | 0.1
C21U G48A | 0.1
C21U G48C | 0.11

Variant | self-cleavage
C21G G44C | 0.08
C21G G44A | 0.09
C21G G44U | 0.08
C20U U37A | 0.96
C20U U37G | 1.04
C20U U37C | 1.02
C21U G35A | 0.98
C21U G35U | 0.57
C21U G35C | 0.1
C21A C25G | 0.07
C21A C25U | 0.16
C21A C25A | 0.08
C21G G19U | 0.03
C21G G19C | 0.02
C21G G19A | 0.05
C20U U43A | 0.84
C20U U43C | 0.49
C20U U43G | 0.68
C21A G54C | 0.32
C21A G54U | 0.59
C21A G54A | 0.29
C21A G23A | 0.07
C21A G23U | 0.04
C21A G23C | 0.03

Variant | self-cleavage
C21G G13A | 0.02
C21G G13U | 0.02
C21G G13C | 0.01
G22A G45U | 0.08
G22A G45C | 0.06
G22A G45A | 0.15
C20U G50U | 0.95
C20U G50A | 0.92
C20U G50C | 0.87
C21U G23A | 0.1
C21U G23U | 0.06
C21U G23C | 0.06
C21U G51C | 0.09
C21U G51A | 0.9
C21U G51U | 0.67
C21A C52G | 0.54
C21A C52A | 0.31
C21A C52U | 0.86
C20U G48U | 0.1
C20U G48A | 0.1
C20U G48C | 0.1
C21G U24G | 0.03
C21G U24A | 0.06
C21G U24C | 0.04

Variant | self-cleavage
C21G C33A | 0.03
C21G C33G | 0.05
C21G C33U | 0.05
C20U G53U | 0.38
C20U G53A | 0.75
C20U G53C | 0.09
C21A C26G | 0.09
C21A C26A | 0.05
C21A C26U | 0.2
C21A U12G | 0.12
C21A U12C | 0.14
C21A U12A | 0.18
G22A G44C | 0.92
G22A G44U | 0.84
G22A G44A | 0.94
C21G G23C | 0.03
C21G G23A | 0.07
C21G G23U | 0.07
C20U G45U | 0.14
C21U G44A | 0.97
C21U G44U | 0.95
C21U G44C | 0.99
C21G G45U | 0.02
C21G G45C | 0.02

Variant | self-cleavage
C21G G45A | 0.04
C21A G50C | 0.24
C21A G50A | 0.85
C21A G50U | 0.52
C21A C32G | 0.09
C21A C32A | 0.08
C21A C32U | 0.07
C21G G50U | 0.1
C21G G50A | 0.09
C21G G50C | 0.06
G22A | 1.05
C21A C33A | 0.09
C21A C33U | 0.07
C21A C33G | 0.03
C21G G30A | 0.02
C21G G30C | 0.02
C21G G30U | 0.02
C21G | 0.08
C21U | 1.03
C21A | 0.93
C21U G47C | 0.12
C21U G47U | 0.23
C21U G47A | 0.19
C21G U18A | 0.1

Variant | self-cleavage
C21G U18G | 0.11
C21G U18C | 0.08
C21U U37G | 1.04
C21U U37A | 1.07
C21U U37C | 1.05
C20U U18G | 0.82
C20U U18A | 0.86
C20U U18C | 0.87
G22A G34U | 0.21
G22A G34C | 0.11
G22A G34A | 0.14
C21G G42U | 0.02
C21G G42C | 0.05
C21G G42A | 0.05
C21G C27U | 0.02
C21G C27A | 0.04
C21G C27G | 0.03
C21A C31A | 0.04
C21A C31U | 0.21
C21A C31G | 0.07
C21G C52G | 0.18
C21G C52U | 0.1
C21G C52A | 0.1
C21A G30A | 0.03

Variant | self-cleavage
C21A G30U | 0.04
C21A G30C | 0.04
C21U C26A | 0.06
C21U C26U | 0.88
C21U C26G | 0.12
C20U G49A | 0.16
C20U G49U | 0.13
C20U G49C | 0.11
C21G G22U | 0.5
C21G G22A | 0.49
C21G G22C | 0.16
C21U C32G | 0.11
C21U C32A | 0.09
C21U C32U | 0.13
C21A U24A | 0.07
C21A U24C | 0.06
C21A U24G | 0.06
C21A G22A | 0.11
C21A G22U | 0.1
C21A G22C | 0.07
C21U G53C | 0.1
C21U G53U | 0.32
C21U G53A | 0.64
G22A G47A | 0.13

Variant | self-cleavage
G22A G47C | 0.08
C21A G49U | 0.06
C21A G49C | 0.05
C21A G49A | 0.07
C20U G47A | 0.28
C20U G47C | 0.15
C20U G47U | 0.29
C21U G19U | 0.21
C21U G19A | 0.66
C21U G19C | 0.04
C21U G30A | 0.04
C21U G30C | 0.06
C21U G30U | 0.04
C21G U12G | 0.06
C21G U12A | 0.08
C21G U12C | 0.04
C21A G47U | 0.07
C21A G47C | 0.05
C21A G47A | 0.07
C21U G45A | 0.22
C21U G45C | 0.07
C21U G45U | 0.11
C21G G48A | 0.03
C21G G48C | 0.03

Variant | self-cleavage
C21G G48U | 0.02
C21G G35C | 0.03
C21G G35U | 0.06
C21G G35A | 0.08
C21G U37C | 0.08
C21G U37A | 0.13
C21G U37G | 0.14
C21A G48C | 0.07
C21A G48A | 0.06
C21A G48U | 0.05
C21U C31G | 0.14
C21U C31A | 0.06
C21U C31U | 0.97
C21U U12C | 0.33
C21U U12G | 0.26
C21U U12A | 0.73
C21G C32U | 0.02
C21G C32G | 0.06
C21G C32A | 0.03
C21U C25U | 0.88
C21U C25G | 0.14
C21U C25A | 0.11
C21A G51C | 0.07
C21A G51U | 0.25

Variant | self-cleavage
C21A G51A | 0.31
G22A G42C | 0.1
G22A G42U | 0.05
G22A G42A | 0.17
C21G C25U | 0.05
C21G C25G | 0.03
C21G C25A | 0.04
C20U G51C | 0.11
C20U G51U | 0.63
C20U G51A | 0.85
C21U G54C | 0.89
C21U G54U | 0.93
C21U G54A | 0.96
C20U G54C | 0.84
C20U G54A | 0.75
C20U G54U | 0.85
C21U G22U | 0.1
C21U G22C | 0.17
C21U G22A | 0.26
C21G G51C | 0.02
C21G G51U | 0.06
C21G G51A | 0.07
